# Laboratory results from ChEMBL document CHEMBL3352428, “Successes and challenges in phenotype-based lead discovery for prion diseases” (J Med Chem, 2014).
# Experiments:
# [1] = Drug concentration at steady state in mouse brain assessed as total compound level in brain homogenates at 80 mg/kg/day, po measured after 3 days; assay type: ADME, organism-based; set-up: route oral; settings: brain homogenate, read-out: Css
# In short: (§1)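 Mice received compound mixed into a liquid rodent diet for 3 days at about 40, 80, 130 or 210 mg kg-1 day-1. Plasma and brain were collected at the end of the last dosing cycle, at a single time point, and analysed as in the single-dose PK studies. Values are total drug in brain homogenate and are treated as pseudo-steady-state concentrations.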
# [2] = Drug concentration at steady state in mouse brain assessed as total compound level in brain homogenates at 210 mg/kg/day, po measured after 3 days; assay type: ADME, organism-based; set-up: route oral; settings: brain homogenate, read-out: Css; in short: as §1
# [3] = Inhibition of mouse RML prion protein infected in mouse ScN2a-cl3 cells after 5 days; assay type: cell-based; settings: N2a-cl3, 120 h
# [4] = AUC in mouse brain at 40 mg/kg, po administered as single dose; assay type: ADME, organism-based; set-up: dose 40 mg/kg, route oral
# [5] = Drug concentration at steady state in mouse brain assessed as total compound level in brain homogenates at 130 mg/kg/day, po measured after 3 days; assay type: ADME, organism-based; set-up: route oral; settings: brain homogenate, read-out: Css; in short: as §1
# [6] = Drug concentration at steady state in mouse brain assessed as total compound level in brain homogenates at 40 mg/kg/day, po measured after 3 days; assay type: ADME, organism-based; set-up: route oral; settings: brain homogenate, read-out: Css; in short: as §1
# [7] = Oral bioavailability in FVB mouse […] at 10 mg/kg administered as single dose; assay type: ADME, organism-based; settings: plasma
# In short: (§2)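 Female FVB mice were given a single dose, 1 mg/kg iv or 10 mg/kg po, and plasma and brain were analysed separately. Brain samples were whole-brain homogenate. Parameters came from concentration–time curves: Vss, clearance, half-life, Cmax, AUC, brain/plasma AUC ratio and bioavailability.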
# [8] = AUC in FVB mouse plasma at 1 mg/kg, iv administered as single dose; assay type: ADME, organism-based; set-up: dose 1 mg/kg, route intravenous
# [9] = AUC in FVB mouse plasma at 10 mg/kg, po administered as single dose; assay type: ADME, organism-based; set-up: dose 10 mg/kg, route oral
# [10] = Cmax in FVB mouse brain at 10 mg/kg, po administered as single dose; assay type: ADME, organism-based; set-up: dose 10 mg/kg, route oral; in short: as §2
# [11] = Half life in FVB mouse plasma at 10 mg/kg, po administered as single dose; assay type: ADME, organism-based; set-up: dose 10 mg/kg, route oral; in short: as §2
# [12] = Cmax in FVB mouse plasma at 1 mg/kg, iv administered as single dose; assay type: ADME, organism-based; set-up: dose 1 mg/kg, route intravenous; in short: as §2
# [13] = Half life in FVB mouse plasma at 1 mg/kg, iv administered as single dose; assay type: ADME, organism-based; set-up: dose 1 mg/kg, route intravenous; in short: as §2
# [14] = AUC in FVB mouse brain at 10 mg/kg, po administered as single dose; assay type: ADME, organism-based; set-up: dose 10 mg/kg, route oral
# [15] = Cmax in FVB mouse plasma at 10 mg/kg, po administered as single dose; assay type: ADME, organism-based; set-up: dose 10 mg/kg, route oral; in short: as §2
# [16] = Clearance in FVB mouse plasma at 1 mg/kg, iv administered as single dose; assay type: ADME, organism-based; set-up: dose 1 mg/kg, route intravenous; in short: as §2
# [17] = Volume of distribution at steady state in FVB mouse plasma at 1 mg/kg, iv administered as single dose; assay type: ADME, organism-based; set-up: dose 1 mg/kg, route intravenous; settings: read-out: Vdss; in short: as §2
# [18] = Ratio of drug level in brain to plasma in FVB mouse brain at 10 mg/kg, po administered as single dose; assay type: ADME, organism-based; set-up: dose 10 mg/kg, route oral; settings: brain and plasma, read-out: BPR; in short: as §2
# Brain [19] = experiment: (§3) AUC in mouse brain at 10 mg/kg, po administered as single dose; assay type: ADME, organism-based; set-up: dose 10 mg/kg, route oral; settings: in vivo
# Mus musculus [20] = experiment: Antiprion activity against mouse Scrapie prion protein ME7 infected in mouse assessed as mouse survival at 210 mg/kg/day (reference value: 126 +/- 2 days); assay type: organism-based
# [21] = Unbound fraction in mouse brain; assay type: ADME, tissue-based
# In short: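 The fraction unbound in mouse brain tissue was estimated with an in vitro brain tissue binding assay.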
# Cervus elaphus nelsoni = experiment: Antiprion activity against elk PrpC protein infected in mouse chronic wasting disease model assessed as increase in mouse survival (reference value: 108 +/- 3 days)
# Plasma = experiment: (§4) AUC in mouse plasma at 10 mg/kg, po administered as single dose; assay type: ADME, organism-based; set-up: dose 10 mg/kg, route oral; settings: in vivo
# Mus musculus [22] = experiment: Antiprion activity against mouse RML prion protein infected in mouse assessed as mouse survival at 210 mg/kg/day (reference value: 118 +/- 1 days); assay type: organism-based
# Brain [23] = experiment: (§5) Cmax in mouse brain at 10 mg/kg, po administered as single dose; assay type: ADME, organism-based; set-up: dose 10 mg/kg, route oral; settings: in vivo
# [24] = as §5; assay type: ADME, organism-based; set-up: dose 10 mg/kg, route oral; settings: brain
# [25] = as §3; assay type: ADME, organism-based; set-up: dose 10 mg/kg, route oral; settings: brain
# [26] = as §4; assay type: ADME, organism-based; set-up: dose 10 mg/kg, route oral; settings: plasma
# Mus musculus [27] = experiment: Increase in survival in sc dosed mouse prion disease model assessed as extension of survival relative to untreated control; assay type: functional
# Mus musculus [28] = experiment: Increase in survival in sc dosed mouse prion disease model assessed as increase in survival; assay type: functional
structure (smiles),measurement,setting,value
Cc1ccc(Nc2nc(-c3cc(-c4ccccc4)no3)cs2)nc1,concentration at 72 h,[1],5390 nM
same,concentration at 72 h,[2],12.6 µM
same,EC50,[3],950 nM
same,AUC,[4],23.2 µM·h
same,concentration at 72 h,[5],23.3 µM
same,concentration at 72 h,[6],880 nM
Cc1ccc(Nc2nc(-c3ccncc3)cs2)nc1,EC50,[3],1600 nM
same,AUC,[4],9.7 µM·h
C(=N/Nc1ccc(-c2cnco2)cc1)/c1ccncc1,bioavailability,[7],24.8%
same,AUC,[8],0.83 µM·h
same,AUC,[9],2.06 µM·h
same,Cmax,[10],460 nM
same,half-life,[11],60.6 min
same,Cmax,[12],1760 nM
same,half-life,[13],13.2 min
same,AUC,[14],1.06 µM·h
same,Cmax,[15],830 nM
same,clearance,[16],76 mL/min/kg
same,Vd,[17],1.53 L/kg
same,Kp,[18],0.51
Cc1cccc(Nc2nc(-c3ccc(-c4ccccc4)cc3)cs2)n1,bioavailability,[7],40.3%
same,concentration at 72 h,[1],19300 nM
same,AUC,[8],2.78 µM·h
same,AUC,[9],11.2 µM·h
same,concentration at 72 h,[2],37.4 µM
same,Cmax,[10],2450 nM
same,EC50,[3],1300 nM
same,half-life,[11],279 min
same,AUC,Brain [19],9.78 µM·h
same,AUC,[4],303 µM·h
same,Survival,Mus musculus [20],214 days
same,fraction unbound,[21],0.08
same,Survival,Cervus elaphus nelsoni,237 days
same,Cmax,[12],2490 nM
same,half-life,[13],130 min
same,concentration at 72 h,[5],31.8 µM
same,AUC,[14],29.1 µM·h
same,Cmax,[15],1660 nM
same,AUC,Plasma,6.99 µM·h
same,clearance,[16],15.3 mL/min/kg
same,Survival,Mus musculus [22],204 days
same,concentration at 72 h,[6],8700 nM
same,Vd,[17],2.46 L/kg
same,Kp,[18],2.6
Cc1cccc(Nc2nc(-c3ccc(N4CCOCC4)cc3)cs2)n1,EC50,[3],51 nM
Cc1ccnc(Nc2nc(-c3ccc(-c4ccccn4)s3)cs2)c1,bioavailability,[7],27.3%
same,AUC,[8],0.3 µM·h
same,AUC,[9],0.82 µM·h
same,Cmax,[10],1620 nM
same,half-life,[11],58.8 min
same,AUC,[4],60.2 µM·h
same,fraction unbound,[21],0.08
same,Cmax,[12],520 nM
same,half-life,[13],70.8 min
same,AUC,[14],4.54 µM·h
same,Cmax,[15],430 nM
same,clearance,[16],151 mL/min/kg
same,Vd,[17],12.6 L/kg
same,Kp,[18],5.53
Cc1cccc(Nc2nc(-c3ccc(-c4ccnn4C)cc3)cs2)n1,EC50,[3],89 nM
c1ccc2cc(Nc3nc(-c4cc5ccccc5o4)cs3)ncc2c1,EC50,[3],920 nM
same,AUC,[4],10.9 µM·h
Cc1cccc(Nc2nc(-c3ccc(-c4cccnc4)cc3)cs2)n1,Cmax,Brain [23],2460 nM
same,EC50,[3],68 nM
same,AUC,Brain [19],10.9 µM·h
same,AUC,Plasma,15.6 µM·h
Cc1ccc(Nc2nc(-c3ccc(-c4ccccn4)s3)cs2)nc1,EC50,[3],1200 nM
same,AUC,[4],4.6 µM·h
c1ccc2cc(Nc3nc(-c4ccncc4)cs3)ncc2c1,concentration at 72 h,[1],80 nM
same,concentration at 72 h,[2],0.1 µM
same,AUC,[4],59.1 µM·h
same,concentration at 72 h,[5],0.04 µM
same,concentration at 72 h,[6],20 nM
O=C(Nc1nc(-c2ccc(-c3ccccc3)cc2)cs1)C1CC1,Cmax,[24],4.34 µM
same,AUC,[25],18.6 µM·h
same,AUC,[26],12.7 µM·h
O=C(CN1CCCC1)Nc1ccc(Cc2ccc(NC(=O)CN3CCCC3)cc2)cc1,Activity,Mus musculus [27],12%
same,Survival,Mus musculus [28],20%
Cc1ccnc(Nc2nc(-c3ccncc3)cs2)c1,EC50,[3],5000 nM
same,AUC,[4],34.6 µM·h
Cc1cccc(Nc2nc(-c3cc4ccccc4o3)cs2)n1,concentration at 72 h,[1],2700 nM
same,concentration at 72 h,[2],3.23 µM
same,EC50,[3],1500 nM
same,AUC,[4],65.4 µM·h
same,concentration at 72 h,[5],3.74 µM
same,concentration at 72 h,[6],1310 nM
Cc1cccc(Nc2nc(-c3ccc(-c4ccncc4)cc3)cs2)n1,Cmax,Brain [23],500 nM
same,EC50,[3],87 nM
same,AUC,Brain [19],1.68 µM·h
COc1ccc(-c2csc(Nc3cc4ccccc4cn3)n2)cc1OC,concentration at 72 h,[1],60 nM
same,concentration at 72 h,[2],0.32 µM
same,AUC,[4],6.3 µM·h
same,concentration at 72 h,[5],0.14 µM
same,concentration at 72 h,[6],30 nM
Cc1cccc(Cn2cc(-c3ccc(-c4cccnc4)cc3)cn2)n1,EC50,[3],> 10000 nM
